The target in test [1] is T1, Bromodomain-containing protein 4 (Homo sapiens, UniProt O60885). Briefly: Inhibition of His/thioredoxin-tagged human recombinant BRD4 bromodomain-1 (43 to 166 residues) expressed in Escherichia coli BL21 Star (DE3) pre-incubated for 30 mins followed by biotinylated histone peptide H4 addition measured after 30 mins by AlphaScreen assay. (In Alpha technology, singlet oxygen from a donor bead excites a nearby acceptor bead.)

Test [2] addresses T2, Serine/threonine-protein kinase ULK1 (Homo sapiens) (UniProt O75385).
T2 sequence (whole entry): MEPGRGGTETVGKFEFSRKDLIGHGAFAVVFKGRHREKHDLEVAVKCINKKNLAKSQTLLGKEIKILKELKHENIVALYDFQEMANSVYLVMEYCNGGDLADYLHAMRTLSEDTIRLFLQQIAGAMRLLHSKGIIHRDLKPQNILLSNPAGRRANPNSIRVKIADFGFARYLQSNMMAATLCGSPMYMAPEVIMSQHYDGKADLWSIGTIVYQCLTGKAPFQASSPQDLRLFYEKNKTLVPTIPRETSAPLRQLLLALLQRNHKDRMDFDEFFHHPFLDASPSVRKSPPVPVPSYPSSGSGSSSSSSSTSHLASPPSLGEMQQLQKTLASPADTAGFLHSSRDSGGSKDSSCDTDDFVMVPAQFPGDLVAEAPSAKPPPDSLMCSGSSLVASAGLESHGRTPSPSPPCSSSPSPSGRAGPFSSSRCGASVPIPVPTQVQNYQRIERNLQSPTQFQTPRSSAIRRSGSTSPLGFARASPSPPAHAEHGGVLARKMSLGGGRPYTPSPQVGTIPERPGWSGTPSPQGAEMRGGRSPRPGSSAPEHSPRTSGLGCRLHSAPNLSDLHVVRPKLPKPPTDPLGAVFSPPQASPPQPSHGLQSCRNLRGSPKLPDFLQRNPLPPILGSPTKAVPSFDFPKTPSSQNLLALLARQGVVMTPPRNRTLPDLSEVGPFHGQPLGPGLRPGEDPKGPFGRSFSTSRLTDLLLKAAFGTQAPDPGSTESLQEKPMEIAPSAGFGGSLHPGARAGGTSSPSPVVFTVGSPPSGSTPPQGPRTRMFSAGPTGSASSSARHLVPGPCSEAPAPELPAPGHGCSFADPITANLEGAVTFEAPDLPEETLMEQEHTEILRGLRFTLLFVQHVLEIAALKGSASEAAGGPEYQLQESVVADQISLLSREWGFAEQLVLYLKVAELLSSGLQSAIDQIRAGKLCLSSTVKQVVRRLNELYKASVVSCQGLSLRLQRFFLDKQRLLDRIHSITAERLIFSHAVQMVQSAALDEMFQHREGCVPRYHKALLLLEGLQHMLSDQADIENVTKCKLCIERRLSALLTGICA
Briefly: Inhibition of recombinant human ULK1 (1 to 649 residues) expressed in baculovirus infected Sf9 cells at 1 to 10^6 nM using MBP as substrate after 60 mins in presence of ATP by ADO-Glo assay.

A further test relates to MCF7. Briefly: Induction of autophagy in human MCF7 cells assessed as upregulation of beclin1 expression at 1.5 uM measured up to 36 hrs by Western blot analysis. It is filed as functional, cell-based. An outline of the steps:
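MCF-7 (1.5 µM) or MDA-MB-231 (3 µM) cells treated for indicated times. Adherent and floating cells lysed in RIPA with 1 mM PMSF, 4°C for 1 h. Equal protein run on 10-15% SDS-PAGE, transferred to PVDF, blocked with milk or BSA, probed with primary then HRP secondary antibodies, ECL detection; β-actin as loading control.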

In another test the test system is MDA-MB-468. The test can be described thus: Induction of autophagy in human MDA-MB-468 cells assessed as upregulation of beclin1 expression measured up to 48 hrs by Western blot analysis. The test is classed as functional, cell-based.
The target of test [3] is T1, Bromodomain-containing protein 4. Briefly: Inhibition of BRD4 in human MCF7 cells assessed as downregulation of mTOR phosphorylation at ser244 at 1.5 uM measured up to 36 hrs by Western blot analysis. The test is classed as cell-based. An outline of the steps: (§1)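 MCF-7 (1.5 μM) or MDA-MB-231 (3 μM) cells treated for indicated times. Adherent and floating cells lysed in RIPA with 1 mM PMSF. Equal protein run on 10-15% SDS-PAGE, blotted to PVDF, blocked in milk or BSA, HRP/ECL detection. β-actin loading control.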
A general note: A western blot detects proteins with antibodies after separation by electrophoresis.

The target is the same in test [4]. The test can be described thus: Inhibition of BRD4 in human MDA-MB-231 cells assessed as downregulation of mTOR phosphorylation at ser244 at 3 uM measured up to 36 hrs by Western blot analysis. The test is classed as cell-based. An outline of the steps:
as §1

Test [5] concerns the target Bromodomain testis-specific protein (Homo sapiens, UniProt Q58F21). Briefly: Inhibition of recombinant human N-terminal GST-tagged BRDT bromodomain-1 (22 to 138 residues) expressed in Escherichia coli expression system after 120 mins by TR-FRET assay. An outline of the steps:
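TR-FRET bromodomain binding. Recombinant BRD domain, BET ligand and test agent in 20 μl assay buffer with 1% DMSO final. Incubated 120 min at room temperature. Blank lacks BET ligand.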
(In general: TR-FRET usually uses a lanthanide donor and a delayed reading to cut background.)

Test [6] has as its system Mus musculus. The test can be described thus: In vivo Antiproliferative activity in BALB/c mouse xenografted with human MCF7 cells assessed as reduction in Ki-67 positive cells at 100 mg/kg, ig administered once a day for 24 days by hematoxylin-staining based immunohistochemistry analysis. The test is classed as functional, organism-based. The gist of the method:
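Xenograft tumors from vehicle and 100 mg/kg groups were formalin-fixed and sectioned. Antigen retrieval by microwaving in EDTA buffer (pH 8.0) or citrate buffer (pH 6.0). […] Percentage of positive staining quantified.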

The target in test [7] is T1, Bromodomain-containing protein 4. Briefly: Inhibition of BRD4 interaction with p53 in human MCF7 cells at 1.5 uM by co-immunoprecipitation assay. It is filed as cell-based. An outline of the steps:
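Cells lysed in RIPA buffer (40 mM Tris-HCl pH 7.5, 150 mM NaCl, 0.5% NP-40, 5% glycerol, 10 mM NaF, protease inhibitors). Lysates incubated overnight at 4 °C with BRD4 or p53 antibody plus protein A/G beads, washed 3 times, resolved on 10% SDS-PAGE and blotted for AMPKα or p53.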

The test system of the next test is MDA-MB-231. Briefly: Induction of autophagy in human MDA-MB-231 cells assessed as induction of autophagic vacuoles at 3 uM by MDC-based fluorescence microscopy. The test is classed as functional, cell-based. The gist of the method:
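MDA-MB-231 cells exposed to 3 μM for indicated times, stained with 0.05 mM monodansylcadaverine, and autophagic vacuoles viewed by fluorescence microscopy.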

Test [8] deals with Mus musculus. Briefly: Induction of LC3 accumulation in BALB/c mouse xenografted with human MDA-MB-231 cells at 100 mg/kg, ig administered once a day for 24 days by Western blot analysis. It is filed as functional, organism-based. The gist of the method:
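Tumor tissues excised from MCF-7 or MDA-MB-231 xenograft mice were lysed and analysed by western blot for BRD4, c-Myc, LC3 and cleaved caspase-3.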

The next test deals with MCF-7. The test can be described thus: Downregulation of HMGB1 expression in human MCF-7 cells at 1.5 uM measured up to 24 hrs by Western blot analysis.

The values that follow come from ChEMBL document CHEMBL4028911, “Discovery of a Small-Molecule Bromodomain-Containing Protein 4 (BRD4) Inhibitor That Induces AMP-Activated Protein Kinase-Modulated Autophagy-Associated Cell Death in Breast Cancer” (J Med Chem, 2017).

What is called IC50 is the midpoint of a concentration-inhibition curve.

The structures appear in SMILES notation. Calls of active or inactive are those of the source. The rule behind the calls is not given here.

In the case of `Cc1cc(-c2nc3sc4c(c3c(=O)[nH]2)CCN(C)C4)cc(C)c1O`, the IC50 in test [1] is 430 nM; in test [5] it was more than 100000 nM. Also, the inhibition entry in test [2] is “inactive”. Moreover, the outcome with MCF7, in the test on Mus musculus [6], with MDA-MB-231, with Mus musculus [8] and in the test with MCF-7 was Active. Also, the result with MDA-MB-468 was inactive. Further, the inhibition result in [3], in [4] and in [7] was “Active” each time.
